Most compounds without a hit are left out; they make up all but 1.8% or so of the library.
NSD2 inh – blocks human histone methyltransferase NSD2; O96028; NSD2 peptide methylation, AlphaScreen, 120 min; inhibition, % at 12.5 µM; 0.54% of 310,000 active; in the data active means inhibition above about 50%
MBD2 inh – blocks human MBD2 binding to methylated DNA; Q9UBB5; TR-FRET, MBD2 binding to methylated oligonucleotide; inhibition, % at 4.4 µM; 0.31% of 370,000 active; AID 686964; in the data active means inhibition above about 13%
LEDGF integ inh – blocks HIV-1 LEDGF/p75-dependent DNA integration | 0.64% of 370,000 active | TR-FRET IN-LEDGF/p75 DNA integration, Eu/Cy5 | inhibition, % at 3.7 µM;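 active means inhibition above the screen-wide mean plus 3 SD, cut at about 13% in these data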;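 further: signal is the Cy5 over europium emission ratio at 671 and 618 nm; 0% = plate median of compound wells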
UHRF1 binding – UHRF1 methyl-DNA binding inhibition | inhibition, % at 4.4 µM | Q96T88 | UHRF1 binding to methylated oligo, TR-FRET | 0.75% of 370,000 active; in the data active means inhibition above about 21%;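 further: UHRF1 SRA domain binding a hemimethylated CpG hairpin DNA probe; 0% = median of test compound wells and 100% = reference inhibitor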
Casp6 inh – caspase-6 (human) enzyme inhibition. inhibition, % at 12.5 µM. purified caspase-6, Z-VEID-R110 cleavage fluorescence. P55212. 0.53% of 350,000 active. AID 686996;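 active means mean inhibition across replicates at least about 35%, with every replicate also reaching that limit, limit read from the data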;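 further: 0% = median of neutral control wells and 100% = no fluorescence left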
Target sequence (P55212 24-179 limits assumed): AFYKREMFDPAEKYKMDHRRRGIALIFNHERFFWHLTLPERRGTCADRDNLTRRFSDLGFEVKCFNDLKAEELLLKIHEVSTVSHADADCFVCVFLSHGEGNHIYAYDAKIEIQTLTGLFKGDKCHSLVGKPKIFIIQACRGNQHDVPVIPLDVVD
Target sequence (P55212 194-293 limits assumed): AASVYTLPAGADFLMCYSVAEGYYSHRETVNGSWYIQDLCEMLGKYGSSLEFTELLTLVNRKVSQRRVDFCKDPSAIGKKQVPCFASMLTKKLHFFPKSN
TDP2 inh – TDP2 (human) inhibition, absorbance primary screen; AID 720702; 0.34% of 370,000 active; recombinant TDP2, T5PNP hydrolysis, p-nitrophenol absorbance 415 nm; inhibition, % at 12.8 µM;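 active means inhibition above the mean of all tested compounds plus 3 SD, set per campaign, cut at about 25% in these data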;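 further: 0% = DMSO with enzyme and 100% = buffer with substrate but no TDP2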
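Assay system: recombinant human TDP2 / Reagent: T5PNP substrate at 5 mM, a TopII-DNA adduct mimic / Measured by: epi absorbance from released p-nitrophenol / Evaluation: % inhibition relative to enzyme-containing and enzyme-free wells / Control set: enzyme-free and DMSO wells / Replicates: each compound tested once, singlicate / Schedule: enzyme reaction with compound for 2 h at 37 °C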
* = called active by the depositor; x = no result given.

SMILES	NSD2 inh	MBD2 inh	LEDGF integ inh	UHRF1 binding	Casp6 inh	TDP2 inh
O=C1CCC(C(=O)N(c2ccccc2)C2(C(=O)NC3CCCCC3)CCCCC2)N1 (stereo not drawn)	-1	-5	1	-4	x	10
C=CCNC(=O)COc1ccccc1C#N	-1	-4	-5	2	52*	0
CC(OC(=O)c1cccc(NS(C)(=O)=O)c1)C(=O)Nc1ccc(N2CCOCC2)cc1 (stereo not drawn)	2	2	-1	1	x	3
CCOC(=O)c1sc2nc(OCc3cccnc3)cc(C)c2c1N	x	25*	0	55*	30	-5
COc1ccc(S(=O)(=O)N[C@H]2CC[C@H](CCNC(=O)c3ccccc3F)O[C@H]2CO)cc1	x	x	x	x	3	x
Cc1ccc(/C=C2/NC(=O)N(Cc3ccc(Br)cc3)C2=O)o1	0	5	-2	0	x	-11
CN=c1scc(-c2cccs2)n1/N=C/c1ccccc1O	1	0	-3	0	1	3
CCCc1nc2ccc(C)cn2c1Cc1ccccc1OC	x	10	-1	22*	0	1
O=C(NCC1CCCCC1)[C@@H]1[C@@H](CO)[C@@H]2Cn3c(ccc(-c4cccnc4)c3=O)[C@H]1N2	x	x	x	x	0	x
CCC(=O)N(C)C[C@@H]1Oc2cc(-c3cncnc3)ccc2S(=O)(=O)N([C@H](C)CO)C[C@H]1C	x	x	x	x	1	x
C[C@@H]1CN([C@H](C)CO)C(=O)c2c(c3ccccc3n2C)-c2ccccc2CO[C@@H]1CN(C)Cc1cccc(O)c1	x	x	x	x	1	x
COc1ccc(CN(C)C[C@H]2Oc3ccc(NS(=O)(=O)c4cn(C)cn4)cc3CC(=O)N([C@@H](C)CO)C[C@@H]2C)cc1	x	x	x	x	2	x
Cn1nc(C(F)(F)F)c(C#N)c1N1CCN(c2ccccn2)CC1	-5	9	-1	23*	0	4
COc1ccc2c3c([nH]c2c1)[C@H](CO)N(C(=O)c1cccc(F)c1)CC31CN(C(C)=O)C1	x	x	x	x	-1	x
O=C(NC1CC2CCC(C1)N2Cc1ccccc1)c1ccccc1Br (stereo not drawn)	0	-5	0	-1	39*	15
O=C(O)c1c2c(nc3ccc(F)cc13)CCC2	3	x	x	x	27	x
Cc1oc2c(c(C)cc3oc(=O)c(CC(=O)NCC(=O)NCC(=O)NCC(C)O)c(C)c32)c1C (stereo not drawn)	-5	-8	-5	65*	-1	-3
CC(Oc1ccc2c(c1)c1ccnc3c4ccccc4c(=O)n2c13)C(=O)NCCN1CCOCC1 (stereo not drawn)	x	8	0	15	x	6
O=C(C[C@H]1CC[C@H](NC(=O)Nc2cc(F)ccc2F)[C@@H](CO)O1)NCc1ccc2c(c1)OCO2	x	x	x	x	2	x
N#C/C(=C\C=C\c1ccccc1[N+](=O)[O-])C(=O)NCc1ccccc1	4	2	0	-3	-1	6
COc1ccccc1Cn1[nH]nnc1=S	101*	-1	-4	3	1	-7
Cc1cc(C)cc(N(CC(=O)NC(C)C)C(=O)CCC(=O)Nc2ccccn2)c1	0	3	2	2	45*	-6
CCOC1=C2CN(S(=O)(=O)c3ccc(C)cc3)[C@H](c3ccccc3)C[C@@H]2N(S(C)(=O)=O)[C@H](c2ccccc2)C1	x	-5	1	28*	-3	8
C[C@@H]1CN([C@H](C)CO)C(=O)Cc2cc(NC(=O)Nc3cccc4ccccc34)ccc2O[C@H]1CN(C)C(=O)Nc1ccc(F)cc1	x	x	x	x	-2	x
O=[N+]([O-])c1cc(F)c2cccnc2c1O	11	-12	-4	-8	92*	6
O=C(NN1C(=O)C2CC=C(Cl)CC2C1=O)c1ccncc1 (stereo not drawn)	22	-1	4	6	47*	-6
Cc1cc(C)c(C(=O)N2CCCC(Nc3ccc(F)cc3)C2)o1 (stereo not drawn)	4	3	-1	1	2	5
CC=Cc1ccc2n(c1=O)C[C@@H]1[C@@H](CO)[C@H](C(=O)NCC)[C@H]2N1S(=O)(=O)c1cn(C)cn1 (mixture of isomers)	x	x	x	x	-1	x
O=C(NCc1ccccc1)[C@@H]1[C@@H](CO)[C@@H]2Cn3c(cccc3=O)[C@H]1N2C(=O)CC1CC1	x	x	x	x	0	x
